Measurements as given in ChEMBL document CHEMBL2034858, “An efficient one-pot synthesis, structure, antimicrobial and antioxidant investigations of some novel quinolyldibenzo[b,e][1,4]diazepinones” (2012).
Converted amounts (≈) assume the structure as drawn.

Experiments:
[1] = system: Mycobacterium tuberculosis; test: Antitubercular activity against Mycobacterium tuberculosis H37Rv at > 256 ug/mL; assay type: functional
Escherichia coli = test: Antibacterial activity against Escherichia coli MTCC 443 after 24 hrs by micro-broth dilution method; assay type: functional; details: MTCC 443, 24 h
Aspergillus fumigatus = test: Antifungal activity against Aspergillus fumigatus MTCC 3008 after 48 hrs by micro-broth dilution method; assay type: functional
Vibrio cholerae = test: Antibacterial activity against Vibrio cholerae MTCC 3906 after 24 hrs by micro-broth dilution method; assay type: functional; details: MTCC 3906, 24 h
Clostridium tetani = test: Antibacterial activity against Clostridium tetani MTCC 449 after 24 hrs by micro-broth dilution method; assay type: functional; details: MTCC 449, 24 h
Candida albicans = test: Antifungal activity against Candida albicans MTCC 227 after 48 hrs by micro-broth dilution method; assay type: functional
[2] = system: Mycobacterium tuberculosis; test: Antitubercular activity against Mycobacterium tuberculosis H37Rv at 250 ug/mL; assay type: functional; details: read-out: GI
Summary of the method: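 M. tuberculosis H37Rv tested on conventional L.J. (Löwenstein–Jensen) medium; activity read as percent growth inhibition.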

Salmonella typhi = test: Antibacterial activity against Salmonella typhi MTCC 98 after 24 hrs by micro-broth dilution method; assay type: functional, Salmonella enterica subsp. enterica serovar Typhi; details: Salmonella enterica, MTCC 98, 24 h
Bacillus subtilis = test: Antibacterial activity against Bacillus subtilis MTCC 441 after 24 hrs by micro-broth dilution method; assay type: functional; details: MTCC 441, 24 h
[3] = Antioxidant activity assessed as ascorbic acid equivalent/100g at 200 ug/mL by FRAP assay; assay type: functional
Streptococcus pneumoniae = test: Antibacterial activity against Streptococcus pneumoniae MTCC 1936 after 24 hrs by micro-broth dilution method; assay type: functional; details: MTCC 1936, 24 h

Molecule | growth inhibition (GI) [1] | MIC (Escherichia coli) | MIC (Aspergillus fumigatus; MTCC 3008, 48 h) | MIC (Vibrio cholerae) | MIC (Clostridium tetani) | MIC (Candida albicans; MTCC 227, 48 h) | inhibition of growth at 250 µg/mL [2] | MIC (Salmonella typhi) | MIC (Bacillus subtilis) | Activity [3] | MIC (Streptococcus pneumoniae) | MIC (Aspergillus fumigatus) | MIC (Candida albicans)
Cc1ncc([N+](=O)[O-])n1CCO [METRONIDAZOLE] | 99% | – | – | – | – | – | – | – | – | – | – | – | –
C=CCn1c(=O)c(C2Nc3ccccc3NC3=C2C(=O)CC(C)(C)C3)cc2ccc(Cl)cc21 (stereo not drawn) | – | 250 mg/L (≈ 544 µM) | > 250 mg/L | > 250 mg/L | 250 mg/L (≈ 544 µM) | > 250 mg/L | 62% | 100 mg/L (≈ 217 µM) | 250 mg/L (≈ 544 µM) | 328 mmol | > 250 mg/L | – | –
C=CCn1c(=O)c(C2Nc3ccccc3NC3=C2C(=O)CC(C)(C)C3)cc2ccccc21 (stereo not drawn) | – | 200 mg/L (≈ 470 µM) | > 250 mg/L | > 250 mg/L | 200 mg/L (≈ 470 µM) | > 250 mg/L | < 50% | > 250 mg/L | > 250 mg/L | 324 mmol | > 250 mg/L | – | –
Clc1ccc(COC(Cn2ccnc2)c2ccc(Cl)cc2Cl)c(Cl)c1 (stereo not drawn) [MICONAZOLE] | 99% | – | – | – | – | – | – | – | – | – | – | – | –
C=CCn1c(=O)c(C2Nc3ccccc3NC3=C2C(=O)CCC3)cc2ccc(Cl)cc21 (stereo not drawn) | – | 100 mg/L (≈ 232 µM) | > 250 mg/L | 250 mg/L (≈ 579 µM) | 250 mg/L (≈ 579 µM) | > 250 mg/L | < 50% | 250 mg/L (≈ 579 µM) | 250 mg/L (≈ 579 µM) | 490 mmol | 250 mg/L (≈ 579 µM) | – | –
C=CCn1c(=O)c(C2Nc3ccccc3NC3=C2C(=O)CC(C)(C)C3)cc2ccc(C)cc21 (stereo not drawn) | – | 250 mg/L (≈ 569 µM) | > 250 mg/L | > 250 mg/L | 250 mg/L (≈ 569 µM) | > 250 mg/L | 91% | 250 mg/L (≈ 569 µM) | 250 mg/L (≈ 569 µM) | 270 mmol | > 250 mg/L | – | –
C=CCn1c(=O)c(C2Nc3ccccc3NC3=C2C(=O)CCC3)cc2ccc(C)cc21 (stereo not drawn) | – | 62.5 mg/L (≈ 152 µM) | 250 mg/L (≈ 608 µM) | 100 mg/L (≈ 243 µM) | 500 mg/L (≈ 1220 µM) | > 250 mg/L | 75% | 100 mg/L (≈ 243 µM) | 200 mg/L (≈ 486 µM) | 499 mmol | > 250 mg/L | – | –
CC1(C)S[C@@H]2[C@H](NC(=O)[C@H](N)c3ccccc3)C(=O)N2[C@H]1C(=O)O [AMPICILLIN] | – | 100 mg/L (≈ 286 µM) | – | 100 mg/L (≈ 286 µM) | 250 mg/L (≈ 715 µM) | – | – | 100 mg/L (≈ 286 µM) | 250 mg/L (≈ 715 µM) | – | 100 mg/L (≈ 286 µM) | – | –
OC(Cn1cncn1)(Cn1cncn1)c1ccc(F)cc1F [FLUCONAZOLE] | 99% | – | – | – | – | – | – | – | – | – | – | – | –
O=C(O)c1cn(C2CC2)c2cc(N3CCNCC3)c(F)cc2c1=O [CIPROFLOXACIN] | – | 25 mg/L (≈ 75.4 µM) | – | 25 mg/L (≈ 75.4 µM) | – | – | – | 25 mg/L (≈ 75.4 µM) | – | – | 50 mg/L (≈ 151 µM) | – | –
O=C(N[C@H](CO)[C@H](O)c1ccc([N+](=O)[O-])cc1)C(Cl)Cl [CHLORAMPHENICOL] | – | 50 mg/L (≈ 155 µM) | – | 50 mg/L (≈ 155 µM) | 50 mg/L (≈ 155 µM) | – | – | 50 mg/L (≈ 155 µM) | 50 mg/L (≈ 155 µM) | – | 50 mg/L (≈ 155 µM) | – | –
NYSTATIN | – | – | – | – | – | – | – | – | – | – | – | 100 mg/L | 100 mg/L
COC1=CC(=O)C[C@@H](C)[C@]12Oc1c(Cl)c(OC)cc(OC)c1C2=O [GRISEOFULVIN] | – | – | 100 mg/L (≈ 283 µM) | – | – | 500 mg/L (≈ 1420 µM) | – | – | – | – | – | – | –
